Measured values published in publication PMC7024737 (British Journal of Pharmacology, 2020).
Where “and” joins values, the source holds several entries; their conditions need not be identical. Identical values can stand only once. Like-named read-outs stand apart in the source and are kept apart here.

Legend:
human platelets (PRP) [1] = test: Shear stress-induced platelet aggregation; type: cell-based
human platelets (PRP) [2] = test: Agonist-induced platelet aggregation in human PRP; type: cell-based; details: for IC50: Homo sapiens, Platelet
How it was run: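 Human blood was anticoagulated with 3.2% citrate (1:9) and spun at 150 g for 15 min to give PRP, adjusted to 3 × 10^8 platelets/ml with PPP. PRP was incubated with test compound for 30 min at 37°C, then stimulated for 6 min with thrombin (0.6–0.8 U·ml−1), collagen (2–4 μg·ml−1), ADP (5–10 μM) or ristocetin (1.0–1.25 mg·ml−1). Aggregation was read by light transmission, with PPP as 100%.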

washed human platelets = test: SIPA in washed human platelets; type: cell-based; details: 30 min incubation, n = 6
How it was run: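 Human washed platelets (3 × 10^8/ml in Tyrode's pH 7.4, 2 mM CaCl2) were preincubated with test compound for 30 min, and 10 μg·ml−1 vWF was added. They were then sheared in a cone-plate viscometer at 10,800 s−1 for 10 min at 37°C and fixed with 0.5% glutaraldehyde. Aggregation was scored from single-cell counts by light microscopy and […]. n = 6, mean ± SEM.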

[3] = system: platelets in human whole blood; test: Thrombus formation under flow conditions, collagen-coated flow chamber; type: cell-based; details: shear rate 1,500 s^−1, concentration-dependent, n = 5
How it was run: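 Flow chambers were coated with 100 μg·ml−1 equine type I collagen for 60 min at room temperature, washed with PBS and blocked with 1% BSA for 60 min. Whole blood loaded with 5 μM calcein‑green AM was incubated with test compound for 30 min. It was perfused at 1,500 s−1 for 5 min, imaged by confocal microscopy, and reported as % coverage area, n = 5.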

washed platelets [4] = test: Intracellular calcium level under high shear stress; type: cell-based, human; details: washed platelets, 10,800 s^−1, concentration-dependent
platelets [5] = test: 5-HT release under high shear stress; type: cell-based, human
How it was run: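 Platelets were treated with a range of test compound concentrations for 30 min and exposed to high shear stress. Supernatants were collected by centrifugation at 12,000 g for 5 min at 4°C, and 5‑HT was measured by ELISA. Samples were run in duplicate, n = 5 per group. Values are expressed relative to matched vehicle and normalised to unsheared samples.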

washed platelets [6] = test: P-selectin expression under high shear stress; type: cell-based, human
How it was run: (§1)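 Human washed platelets (acid–citrate–dextrose with 1 μM PGE1, washed in Tyrode's pH 7.4, 3 × 10^8/ml, 2 mM CaCl2) were incubated with a range of test compound concentrations, then sheared at 10,800 s−1 for 10 min in a cone-plate viscometer. Cells were labelled with anti-CD42b-PE plus anti-CD62P-FITC, PAC-1-FITC or Alexa Fluor 488-fibrinogen for 20 min in the dark and read by flow cytometry (10,000 events). Values are relative to vehicle and normalised to unsheared samples, mean ± SEM. n = 6 for P-selectin and PAC-1, n = 5 for fibrinogen.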

GP IIb/IIIa = GP IIb/IIIa activation under high shear stress; type: cell-based, human
How it was run: as §1

washed platelets [7] = test: Fibrinogen binding under high shear stress; type: cell-based, human
How it was run: as §1

platelets [8] = test: Platelet cytotoxicity, LDH leakage; type: cell-based, human; details: concentrations up to 1,000 μM
How it was run: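 Platelets were incubated with test compound and centrifuged. Supernatant was added to Tris‑EDTA NADH buffer (56 mM Tris, 5.6 mM EDTA, 0.17 mM β‑NADH, pH 7.4) and preincubated for 10 min at 37°C, then 14‑mM pyruvate solution was added. LDH was read as the fall in A339, expressed as % of total activity in a 0.3% Triton X‑100 lysate. Samples were run in duplicate, with five repeats.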

vWF–GP Ib interaction = vWF–GP Ib interaction (Homo sapiens, UniProt P04275); test: vWF binding to platelets under high shear stress; type: cell-based
Chain of vWF–GP Ib interaction (P04275 764-2813 limits assumed): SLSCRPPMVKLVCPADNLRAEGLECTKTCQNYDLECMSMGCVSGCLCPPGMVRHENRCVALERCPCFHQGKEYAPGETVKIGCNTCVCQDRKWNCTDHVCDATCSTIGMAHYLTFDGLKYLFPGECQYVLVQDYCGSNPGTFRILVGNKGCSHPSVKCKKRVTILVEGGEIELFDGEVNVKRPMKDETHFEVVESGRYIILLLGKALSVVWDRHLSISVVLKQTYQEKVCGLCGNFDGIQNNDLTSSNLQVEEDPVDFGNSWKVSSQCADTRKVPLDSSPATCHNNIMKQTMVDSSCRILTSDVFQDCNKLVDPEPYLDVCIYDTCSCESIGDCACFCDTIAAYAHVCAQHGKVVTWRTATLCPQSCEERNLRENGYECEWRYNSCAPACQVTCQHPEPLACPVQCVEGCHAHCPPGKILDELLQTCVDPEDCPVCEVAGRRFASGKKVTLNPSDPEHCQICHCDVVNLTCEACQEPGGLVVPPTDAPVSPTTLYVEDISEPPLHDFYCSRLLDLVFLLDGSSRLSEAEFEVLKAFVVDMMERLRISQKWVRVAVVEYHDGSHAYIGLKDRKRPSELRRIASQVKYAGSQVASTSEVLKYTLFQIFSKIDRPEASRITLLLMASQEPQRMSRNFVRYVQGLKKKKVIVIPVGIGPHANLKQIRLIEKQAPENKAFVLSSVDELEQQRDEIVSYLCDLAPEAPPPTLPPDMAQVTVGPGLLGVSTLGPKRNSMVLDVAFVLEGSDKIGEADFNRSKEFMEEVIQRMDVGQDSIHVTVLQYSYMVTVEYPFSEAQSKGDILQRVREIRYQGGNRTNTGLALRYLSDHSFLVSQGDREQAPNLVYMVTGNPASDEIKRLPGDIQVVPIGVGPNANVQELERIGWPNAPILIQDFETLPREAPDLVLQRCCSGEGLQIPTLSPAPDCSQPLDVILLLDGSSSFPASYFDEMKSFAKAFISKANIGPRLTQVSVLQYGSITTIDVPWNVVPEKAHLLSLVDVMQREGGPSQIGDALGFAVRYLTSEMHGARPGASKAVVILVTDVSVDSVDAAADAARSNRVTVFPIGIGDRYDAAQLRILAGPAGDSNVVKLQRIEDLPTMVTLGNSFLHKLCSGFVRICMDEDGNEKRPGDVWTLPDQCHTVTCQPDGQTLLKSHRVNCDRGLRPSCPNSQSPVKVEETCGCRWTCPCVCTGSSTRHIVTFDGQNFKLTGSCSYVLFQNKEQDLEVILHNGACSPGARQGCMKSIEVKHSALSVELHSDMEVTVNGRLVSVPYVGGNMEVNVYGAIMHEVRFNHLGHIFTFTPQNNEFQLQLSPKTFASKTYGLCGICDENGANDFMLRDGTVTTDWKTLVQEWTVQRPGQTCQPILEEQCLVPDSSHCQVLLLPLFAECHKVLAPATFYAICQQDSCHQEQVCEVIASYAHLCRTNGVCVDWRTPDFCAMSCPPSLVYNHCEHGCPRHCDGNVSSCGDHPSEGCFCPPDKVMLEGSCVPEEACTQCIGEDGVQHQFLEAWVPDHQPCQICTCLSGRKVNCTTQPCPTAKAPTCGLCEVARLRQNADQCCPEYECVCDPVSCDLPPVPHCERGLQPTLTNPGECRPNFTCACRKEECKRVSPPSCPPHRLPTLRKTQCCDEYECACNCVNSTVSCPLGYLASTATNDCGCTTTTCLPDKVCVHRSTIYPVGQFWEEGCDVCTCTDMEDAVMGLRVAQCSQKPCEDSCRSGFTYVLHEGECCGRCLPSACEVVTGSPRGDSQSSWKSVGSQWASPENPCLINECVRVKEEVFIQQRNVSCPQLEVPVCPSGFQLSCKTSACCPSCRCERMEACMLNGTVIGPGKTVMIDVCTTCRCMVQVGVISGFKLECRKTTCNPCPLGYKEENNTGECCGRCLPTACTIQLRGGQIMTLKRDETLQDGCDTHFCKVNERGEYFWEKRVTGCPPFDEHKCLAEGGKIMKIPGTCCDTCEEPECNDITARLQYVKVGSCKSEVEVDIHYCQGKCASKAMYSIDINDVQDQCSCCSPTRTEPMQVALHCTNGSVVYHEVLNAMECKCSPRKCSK
How it was run: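 Platelets were treated with test compound, exposed to shear stress, and diluted in Tyrode's buffer. They were stained with anti‑vWF‑FITC and anti‑CD42b‑PE for 20 min in the dark, and 10,000 events were analysed by flow cytometry. For GP IIb/IIIa blockade, platelets were preincubated with 2 mM Arg‑Gly‑Asp. Values are expressed relative to vehicle and normalised to unsheared samples, n = 5.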

human purified vWF = test: Platelet adhesion to vWF-coated flow chamber under high shear stress; type: cell-based; details: flow chamber coated with 50 μg·ml^−1 vWF
[9] = Pharmacokinetic experiments in rats; type: in vivo; details: Sprague-Dawley, rat, plasma; for Tmax: SD rats, p.o. 25 mg·kg^−1
rat platelets (PRP) [10] = test: SIPA in rat PRP in vitro; type: cell-based; details: n = 8
rat platelets (PRP) [11] = test: Ex vivo determination of SIPA inhibition after oral dosing; type: in vivo; details: rats, 5, 10 and 25 mg·kg^−1 p.o., 1 hr
How it was run: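 Male SD rats (280–320 g) were gavaged with test compound in 5% DMSO/10% Tween 80 in water at 5 ml·kg−1. After 1 hr, aortic blood was drawn under urethane (1.25 g·kg−1 i.p.) into 3.8% citrate (1:9), and PRP was prepared. PRP was sheared at 10,800 s−1 in a cone‑plate viscometer, fixed with glutaraldehyde, and aggregation was scored by microscopic single‑cell count. n = 6 rats per group.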

[12] = system: carotid artery thrombosis in SD rats; test: FeCl3-induced arterial thrombosis model; type: in vivo, rat
SD rats = test: Transection tail bleeding time; type: in vivo, rat
How it was run: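 Male SD rats were dosed orally with test compound, either once or twice daily for 2 weeks; clopidogrel 8 mg·kg−1 was given on the same regimens. One hour after dosing, under urethane (1.25 g·kg−1 i.p.), tails were transected 3 mm from the tip and blotted every 30 s until bleeding stopped, with a 30 min cut‑off. n = 6 (single) or 5 (multiple) per group.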

[13] = Ex vivo prothrombin time and activated partial thromboplastin time; details: rats, therapeutic dose range p.o., 1 hr

Compound: CCc1occc(=O)c1OC(=O)c1ccc(O)c(OC)c1 [SP‐8008, benzoic acid, 4‐hydroxy‐3‐methoxy‐, 2‐ethyl‐4‐oxo‐4H‐pyran‐3‐yl ester]
- inhibition at 25 µM (human platelets (PRP) [1]; Homo sapiens, Platelet, read-out: In vitro SIPA inhibition (%)): 84 ± 16%
- Effect on SIPA in human PRP (human platelets (PRP) [1]; concentration-dependent, 30 min incubation, n = 8): significantly inhibited
- Selectivity for SIPA over thrombin, collagen, ADP (human platelets (PRP) [1]; ratio of IC50 values): over 150 fold
- IC50 (human platelets (PRP) [2]; read-out: IC50 (μM), platelet activator ADP): > 250 µM
- IC50 (human platelets (PRP) [2]; read-out: IC50 (μM), platelet activator collagen): > 250 µM
- IC50 (human platelets (PRP) [2]; read-out: IC50 (μM), platelet activator thrombin): > 250 µM
- Ristocetin-induced platelet aggregation (human platelets (PRP) [2]; human PRP, ristocetin): attenuated
- Effect on SIPA in washed human platelets (washed human platelets): suppressed
- Size and number of platelet aggregates in collagen-coated flow chamber [3]: significantly reduced
- Effect on shear stress-induced intracellular calcium elevation (washed platelets [4]): decreased the elevation of intracellular calcium
- Effect on shear stress-induced 5-HT release (dense granule secretion) (platelets [5]): significant reduction
- Effect on shear stress-induced P-selectin expression (α-granule secretion) (washed platelets [6]): significant reduction
- Effect on shear stress-induced GP IIb/IIIa activation (GP IIb/IIIa): significantly blocked
- Effect on shear stress-induced fibrinogen binding (washed platelets [7]): significantly blocked
- LDH leakage from platelets (platelets [8]): did not increase LDH leakage
- Binding of vWF to platelets under high shear with GP IIb/IIIa blocked (vWF–GP Ib interaction; GP IIb/IIIa blocked by Arg-Gly-Asp 2 mM): maintained
- Binding of vWF to platelets under high shear (vWF–GP Ib interaction; GP IIb/IIIa free, concentration-dependent): markedly blocked
- Adhesion of platelets to vWF-coated surfaces (human purified vWF): significantly inhibited
- AUC(0-inf) ([9]; iv, 10 mg/kg): 3250 ng·h/mL
- Vd ([9]; iv, 10 mg/kg): 5.3 ± 1.1 L/kg
- clearance ([9]; iv, 10 mg/kg): 51.7 mL/min/kg
- half-life ([9]; iv, 10 mg/kg): 2.4 ± 0.5 h
- bioavailability ([9]; oral, 25 mg·kg^−1): 55.3 ± 16.7%
- AUC(0-inf) ([9]; po, 25 mg/kg): 4490 ng·h/mL
- Cmax ([9]; po, 25 mg/kg): 2370 ng/mL
- half-life ([9]; po, 25 mg/kg): 3.6 ± 1.4 h
- Tmax ([9]; po, 25 mg/kg, tmax (hr)): 7.2 ± 6 min
- Tmax ([9]; po, 25 mg/kg, tmax): ~7 min
- concentration at 3 min ([9]; po, 25 mg·kg^−1): 2290 ng/mL
- concentration at 15 min ([9]; po, 25 mg·kg^−1): 1750 ng/mL and 6 µM
- concentration at 30 min ([9]; po, 25 mg·kg^−1): 1060 ng/mL and 3.7 µM
- concentration at 1 hr ([9]; po, 25 mg·kg^−1): 2.2 µM and 586 ng/mL
- concentration at 4 hr ([9]; po, 25 mg·kg^−1): 1.3 µM and 366 ng/mL
- concentration at 8 hr ([9]; po, 25 mg·kg^−1): 700 nM and 198 ng/mL
- Effect on SIPA in rat platelets in vitro (rat platelets (PRP) [10]): significantly inhibited
- Ex vivo effect on SIPA after oral administration (rat platelets (PRP) [11]): dose‐dependent inhibitory effects
- Potency against arterial thrombosis after intravenous administration ([12]; intravenous administration, data not shown): strong inhibitory potency
- Inhibition of arterial thrombosis compared with clopidogrel (8 mg·kg^−1) ([12]; rats, 25 mg·kg^−1 p.o., single treatment): close to that provided by clopidogrel
- Time to occlusion, single treatment ([12]; rats, 10 or 25 mg·kg^−1 p.o., FeCl3): significantly prolong
- Antithrombotic effects, multiple treatments ([12]; rats, oral twice daily for 5 days (2 weeks elsewhere in the source)): further confirmed
- Tail bleeding time, single dose (SD rats; single oral dose up to 100 mg·kg^−1): did not prolong bleeding time
- Blood clotting time (prothrombin time and activated partial thromboplastin time) [13]: did not prolong blood clotting time

Compound: COC(=O)[C@H](c1ccccc1Cl)N1CCc2sccc2C1 [clopidogrel, reference compound]
- Tail bleeding time (bleeding risk) (SD rats; 8 mg·kg^−1): clearly increased
